Data published in publication PMC9989852 (Food and chemical toxicology : an international journal …, 2022).
Values joined by “and” are separate entries in the source; they are usually repeats but may differ in a detail not shown here. Identical values can stand only once.

Tests used:
[1] = PFAS concentration in pooled urine; assay type: in vivo, B6C3F1 mice; settings: 5%, dermal, 28 days; 5 pooled samples
Procedure, shortened: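 Urine was caught in a weigh boat as it was excreted during CO2 euthanasia, about 24 h after the final daily ear dose (25 μl/ear, acetone vehicle; female B6C3F1 mice). The 5 mice per group were pooled, with variable volume. Samples underwent solid-phase extraction and LC/MS/MS, as linear isomer for short-chain analytes and linear plus branched for the comparator. Each group gave a single value without statistics.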

[2] = tested on: B6C3F1 mice; experiment: Organ weights and body weight after 28-day dermal exposure; assay type: in vivo; settings: 28 days
[3] = tested on: ear pinna; experiment: Ear; assay type: in vivo, B6C3F1 mice; settings: dermal, 28 days, mice affected of 5
Procedure, shortened: (§1)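 Female B6C3F1 mice (5/group) received 25 μl/ear on the dorsal ear surfaces daily, with acetone as vehicle. Tissues were formalin-fixed about 24 h after the last dose: liver remainder, half spleen, right kidney and half ear pinna. Sections were paraffin-embedded, cut at 5 μm and stained with H&E. A veterinary pathologist read them per STP guideline and graded 1 (minimal) to 5 (severe) by extent.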

[4] = tested on: auricular draining lymph nodes (dLNs); experiment: Draining lymph node phenotyping by flow cytometry after 28-day dermal exposure; assay type: in vivo, B6C3F1 mice; settings: 28 days
Procedure, shortened: (§2)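 Female B6C3F1 mice (5/group) received 25 μl/ear daily to the dorsal ears in acetone. About 24 h after the last dose, tissues went into RPMI: both auricular dLNs, half spleen and one ear pinna. Single-cell suspensions were acquired on an LSR II, with populations gated per supplemental strategy and FMO gating controls. Results are mean ± SE, n=5, by one-way ANOVA.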

[5] = tested on: spleen; experiment: Spleen phenotyping by flow cytometry after 28-day dermal exposure; assay type: in vivo, B6C3F1 mice; settings: 28 days
Procedure, shortened: as §2

[6] = tested on: kidney, spleen; experiment: Kidney and spleen histopathology after 28-day dermal exposure; assay type: in vivo, B6C3F1 mice; settings: 1.25–5%, 28 days, data not shown
Procedure, shortened: as §1

[7] = tested on: liver (caudate); experiment: Liver gene expression; assay type: in vivo, B6C3F1 mice; settings: dermal, 28 days
Procedure, shortened: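 Dosing was daily topical to both dorsal ears (25 μl/ear, acetone vehicle) in female B6C3F1 mice. Liver caudate lobe or half ear pinna was stored in RNAlater and homogenized in RLT buffer. RNA was isolated on RNeasy columns with DNase, and 1–2 μg was reverse-transcribed. TaqMan real-time PCR was read as 2−ΔΔCT vs vehicle, normalized to β-actin. Statistics: ANOVA/Dunnett's, or Kruskal-Wallis/Dunn's for unequal variance.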

With `O=C(O)C(F)(F)C(F)(F)C(F)(F)C(F)(F)C(F)(F)F` [PFHxA, perfluorohexanoic acid] the “urine PFAS concentration” value [1] was 1700 µg/mL, the “body weight or overt signs of toxicity” value ([2]; 1.25–5%) was “no changes” and the “Liver weight (% body weight), increase vs vehicle-treated mice” value ([2]; 5%) was 9%. For the same molecule, the “Ear: Degeneration/regeneration, cartilage, focal, Mild (incidence)” value (“Ear: Degeneration/regeneration” for short) ([3]; 1.25%) was 0, the “Ear: Fibrosis, dermis, focal, Minimal (incidence)” value (shortened to “Ear: Fibrosis, dermis, focal”) ([3]; 1.25%) was 0 and the “Ear: Hyperkeratosis, epidermis, focal, Mild (incidence)” value (“Ear: Hyperkeratosis … Mild (incidence)” below) ([3]; 1.25%) was 0. For the same molecule, the “Ear: Hyperkeratosis, epidermis, focal, Minimal (incidence)” value ([3]; 1.25%) was 1, the “Ear: Hyperplasia, epidermis, focal, Mild (incidence)” value (“Ear: Hyperplasia … Mild (incidence)” below) ([3]; 1.25%) was 0 and the “Ear: Hyperplasia, epidermis, focal, Minimal (incidence)” value (“Ear: Hyperplasia … Minimal (incidence)” for short) ([3]; 1.25%) was 5/5 and 5. The “Ear: Inflammation, mixed cell, dermis, Minimal (incidence)” value (“Ear: Inflammation, mixed cell, dermis” for short) ([3]; 1.25%) was 0, the “Ear: Inflammation, mononuclear cell, dermis, Minimal (incidence)” value (“Ear: Inflammation, mononuclear cell” below) ([3]; 1.25%) was 0 and the “Ear: Necrosis, epidermis, multifocal, Minimal (incidence)” value (“Ear: Necrosis, epidermis, multifocal” for short) ([3]; 1.25%) was 0. The “Ear: Degeneration/regeneration” value ([3]; 2.5%) was 0, the “Ear: Fibrosis, dermis, focal” value ([3]; 2.5%) was 0 and the “Ear: Hyperkeratosis … Mild (incidence)” value ([3]; 2.5%) was 0. For the same molecule, the “Ear: Hyperkeratosis, epidermis, focal, Minimal (incidence)” value ([3]; 2.5%) was 4/5 and 4, the “Ear: Hyperplasia … Mild (incidence)” value ([3]; 2.5%) was 0 and the “Ear: Hyperplasia … Minimal (incidence)” value ([3]; 2.5%) was 5/5 and 5. The “Ear: Inflammation, mixed cell, dermis” value ([3]; 2.5%) was 0, the “Ear: Inflammation, mononuclear cell” value ([3]; 2.5%) was 0 and the “Ear: Necrosis, epidermis, multifocal” value ([3]; 2.5%) was 0. For the same molecule, the “Ear: Degeneration/regeneration” value ([3]; 5%) was 1, the “Ear: Fibrosis, dermis, focal” value ([3]; 5%) was 5/5 and 5 and the “Ear: Hyperkeratosis … Mild (incidence)” value ([3]; 5%) was 3/5 and 3. For the same molecule, the “Ear: Hyperkeratosis, epidermis, focal, Minimal (incidence)” value ([3]; 5%) was 2/5 and 2, the “Ear: Hyperplasia … Mild (incidence)” value ([3]; 5%) was 4/5 and 4 and the “Ear: Hyperplasia … Minimal (incidence)” value ([3]; 5%) was 1. The “Ear: Inflammation, mixed cell, dermis” value ([3]; 5%) was 4/5 and 4, the “Ear: Inflammation, mononuclear cell” value ([3]; 5%) was 0 and the “Ear: Necrosis, epidermis, multifocal” value ([3]; 5%) was 0. The “dLN B-cells cell number” value ([4]; 1.25%) was 28.40 ± 6.63 × 10^5, the “dLN B-cells frequency” value ([4]; 1.25%) was 18.06 ± 2.12% and the “dLN CD4^+ cell number” value ([4]; 1.25%) was 5.93 ± 0.59 × 10^6. The “dLN CD4^+ frequency” value ([4]; 1.25%) was 40.24 ± 1.70%, the “dLN CD8^+ cell number” value ([4]; 1.25%) was 42.50 ± 4.15 × 10^5 and the “dLN CD8^+ frequency” value ([4]; 1.25%) was 28.94 ± 1.29%. For the same molecule, the “dLN CD11b+ cell number” value ([4]; 1.25%) was 16.20 ±3.71 × 10^4, the “dLN CD11b+ frequency” value ([4]; 1.25%) was 1.04 ± 0.12% and the “dLN CD86 B-cells” value ([4]; 1.25%) was 98.74 ±6.64 MFI. For the same molecule, the “dLN CD86 DCs” value ([4]; 1.25%) was 11.60 ± 1.51 MFI x 10^2, the “dLN Dendritic Cells cell number” value ([4]; 1.25%) was 29.00 ±2.99 × 10^4 and the “dLN Dendritic Cells frequency” value ([4]; 1.25%) was 2.01 ± 0.22 %. The “dLN Eosinophils cell number” value ([4]; 1.25%) was 96.70 ± 17.60 × 10^2, the “dLN MHCII B-cells” value ([4]; 1.25%) was 7.07 ± 0.37 MFI × 10^2 and the “dLN MHCII DCs” value ([4]; 1.25%) was 57.30 ±2.79 MFI × IQ^2. For the same molecule, the “dLN NK cell number” value ([4]; 1.25%) was 11.60 ±0.64 × 10^4, the “dLN NK frequency” value ([4]; 1.25%) was 0.82 ± 0.08% and the “dLN Neutrophils cell number” value ([4]; 1.25%) was 18.80 ±5.25 × 10^2. For the same molecule, the “dLN Total Cellularity” value ([4]; 1.25%) was 15.00 ± 1.92 × 10^6, the “dLN B-cells cell number” value ([4]; 2.5%) was 32.50 ± 3.50 × 10^5 and the “dLN B-cells frequency” value ([4]; 2.5%) was 15.94 ± 0.38%. The “dLN CD4^+ cell number” value ([4]; 2.5%) was 8.16 ± 0.58 × 10^6, the “dLN CD4^+ frequency” value ([4]; 2.5%) was 40.56 ± 1.03% and the “dLN CD8^+ cell number” value ([4]; 2.5%) was 56.80 ± 5.72 × 10^5. For the same molecule, the “dLN CD8^+ frequency” value ([4]; 2.5%) was 27.94 ± 0.36%, the “dLN CD11b+ cell number” value ([4]; 2.5%) was 25.30 ± 2.29 × 10^4 and the “dLN CD11b+ frequency” value ([4]; 2.5%) was 1.25 ± 0.04 %. The “dLN CD86 B-cells” value ([4]; 2.5%) was 93.54 ± 1.71 MFI, the “dLN CD86 DCs” value ([4]; 2.5%) was 13.20 ± 1.29 MFI x 10^2 and the “dLN Dendritic Cells cell number” value ([4]; 2.5%) was 47.00 ± 5.39 × 10^4. The “dLN Dendritic Cells frequency” value ([4]; 2.5%) was 2.32 ± 0.14 %, the “dLN Eosinophils cell number” value ([4]; 2.5%) was 140.00 ± 17.30 × 10^2 and the “dLN MHCII B-cells” value ([4]; 2.5%) was 7.16 ± 0.11 MFI × 10^2. For the same molecule, the “dLN MHCII DCs” value ([4]; 2.5%) was 63.50 ± 5.71 MFI × IQ^2, the “dLN NK cell number” value ([4]; 2.5%) was 19.50 ± 2.26 × 10^4 and the “dLN NK frequency” value ([4]; 2.5%) was 0.95 ± 0.03 %. For the same molecule, the “dLN Neutrophils cell number” value ([4]; 2.5%) was 21.50 ± 1.28 × 10^2, the “dLN Total Cellularity” value ([4]; 2.5%) was 20.30 ± 1.81 × 10^6 and the “dLN B-cells cell number” value ([4]; 5%) was 37.30 ± 1.54 × 10^5. The “dLN B-cells frequency” value ([4]; 5%) was 17.38 ± 0.94%, the “dLN CD4^+ frequency” value ([4]; 5%) was 41.58 ± 0.62% and the “dLN CD8^+ cell number” value ([4]; 5%) was 58.40 ± 4.46 × 10^5. The “dLN CD8^+ frequency” value ([4]; 5%) was 26.82 ± 0.64%, the “dLN CD11b+ cell number” value ([4]; 5%) was 26.00 ± 3.54 × 10^4 and the “dLN CD11b+ frequency” value ([4]; 5%) was 1.18 ± 0.11%. For the same molecule, the “dLN CD86 B-cells” value ([4]; 5%) was 101.54 ± 3.64 MFI, the “dLN CD86 DCs” value ([4]; 5%) was 9.15 ± 0.71 MFI x 10^2 and the “dLN Dendritic Cells cell number” value ([4]; 5%) was 35.40 ± 5.48 × 10^4. The “dLN Dendritic Cells frequency” value ([4]; 5%) was 1.60 ± 0.19%, the “dLN Eosinophils cell number” value ([4]; 5%) was 142.00 ± 22.90 × 10^2 and the “dLN MHCII B-cells” value ([4]; 5%) was 8.02 ± 0.64 MFI × 10^2. The “dLN NK cell number” value ([4]; 5%) was 17.70 ± 2.11 × 10^4, the “dLN NK frequency” value ([4]; 5%) was 0.80 ± 0.06% and the “dLN Neutrophils cell number” value ([4]; 5%) was 16.70 ± 2.99 × 10^2. The “dLN Total Cellularity” value ([4]; 5%) was 21.70 ± 1.26 × 10^6, the “spleen MFI of CD86 on B-cells” value ([5]; 2.5%) was “increase” and the “spleen NK cell frequency” value ([5]; 2.5%) was “increase”. For the same molecule, the “spleen frequency of CD11b + Ly6C + cells” value ([5]; 2.5%) was “significant decrease”, the “spleen MFI of CD86 on B-cells” value ([5]; 5%) was “increase” and the “spleen frequency of CD11b + Ly6C + cells” value ([5]; 5%) was “significant decrease”. For the same molecule, the “microscopic observations in the kidney or the spleen” value [6] was “No PFPeA, PFHxA, or PFHpA-related microscopic observations”, the “liver Pparδ expression” value ([7]; 1.25%) was “decreasing” and the “liver Acox1 gene expression” value ([7]; 2.5%) was “increase”. For the same molecule, the “liver Fabp1 gene expression” value ([7]; 2.5%) was “increased”, the “liver Pparδ expression” value ([7]; 2.5%) was “decreasing” and the “liver Cd36 gene expression, increase” value ([7]; 5%) was 4.6 fold. The “liver Ehhadh gene expression, increase” value ([7]; 5%) was 4.8 fold and the “liver Pparδ expression” value ([7]; 5%) was “decreasing”.
